Experimental data as given in ChEMBL document CHEMBL4400543, “Identification and Characterization of AES-135, a Hydroxamic Acid-Based HDAC Inhibitor That Prolongs Survival in an Orthotopic Mouse Model of Pancreatic Cancer” (J Med Chem, 2019).
Calls of active or inactive are those of the source.

Key:
[1] = target: Signal transducer and activator of transcription 3 (Homo sapiens) (UniProt P40763); test: Inhibition of STAT3 phosphorylation at S727 residue in human BTSC 143EF cells at 1 to 10 uM after 24 hrs by Western blot method; assay type: cell-based
Signal transducer and activator of transcription 3 (Homo sapiens), sequence (P40763 whole entry): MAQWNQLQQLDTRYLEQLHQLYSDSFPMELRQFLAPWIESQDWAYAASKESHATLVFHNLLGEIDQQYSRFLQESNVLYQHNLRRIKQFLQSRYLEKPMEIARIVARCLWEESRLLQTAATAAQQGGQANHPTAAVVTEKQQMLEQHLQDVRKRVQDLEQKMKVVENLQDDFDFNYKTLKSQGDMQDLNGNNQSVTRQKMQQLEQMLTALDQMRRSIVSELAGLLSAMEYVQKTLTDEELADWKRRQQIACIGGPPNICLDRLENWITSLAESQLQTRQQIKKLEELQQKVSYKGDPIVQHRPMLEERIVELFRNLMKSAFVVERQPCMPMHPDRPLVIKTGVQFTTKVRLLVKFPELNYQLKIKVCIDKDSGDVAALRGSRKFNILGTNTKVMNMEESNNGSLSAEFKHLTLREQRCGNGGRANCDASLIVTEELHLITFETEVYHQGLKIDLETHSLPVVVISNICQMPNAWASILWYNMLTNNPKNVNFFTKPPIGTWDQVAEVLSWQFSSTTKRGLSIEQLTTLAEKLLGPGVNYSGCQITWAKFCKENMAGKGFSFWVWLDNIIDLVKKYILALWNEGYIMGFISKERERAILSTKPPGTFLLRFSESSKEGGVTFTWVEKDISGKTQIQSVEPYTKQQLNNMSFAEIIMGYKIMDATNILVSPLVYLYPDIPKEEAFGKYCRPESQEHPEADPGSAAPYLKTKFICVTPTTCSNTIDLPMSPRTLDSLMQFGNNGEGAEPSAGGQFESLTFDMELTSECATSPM
Outline: (§1)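 BTSCs dissociated to single cells and treated with drug or DMSO. Lysed in RIPA buffer with protease inhibitors. 20 μg lysate run on SDS-PAGE and transferred to nitrocellulose. Blocked in 5% milk, primary antibody overnight at 4 °C, then HRP secondary for 1 h.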

[2] = target: Signal transducer and activator of transcription 3 (Homo sapiens) (UniProt P40763); test: Inhibition of STAT3 phosphorylation at Y705 residue in human BTSC 147EF cells at 2 uM after 3 to 24 hrs by Western blot method; assay type: cell-based; outline: as §1
[3] = tested on: Mus musculus; test: Antitumor activity against mouse KPC cells allografted in […] C57BI/6 mouse assessed as mean survival time at 50 mg/kg, ip administered daily for 5 days per week for 1 month starting on day 7 post implantation (reference value: 29.5 days); assay type: functional, organism-based
[4] = Cytotoxicity against human Pa02C monolayer cells assessed as reduction in tumor spheroid intensity after 72 hrs by Alamar Blue assay; assay type: functional, cell-based
Outline: (§2)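 Monolayer proliferation of STR-authenticated, mycoplasma-checked patient-derived PDAC lines and mouse KPC cells. Plated at 2000 cells/well, treated 72 h, read by alamarBlue. At least triplicate, n = 3–5.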

[5] = tested on: Pa03C; test: Cytotoxicity against human Pa03C monolayer cells assessed as reduction in tumor spheroid intensity after 72 hrs by Alamar Blue assay; assay type: functional, cell-based; outline: as §2
[6] = Lipophilicity, log D of the compound at pH 7.4 by LC-ESI MS analysis; assay type: physicochemical; conditions: buffer
Outline: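 Partitioning measured in a 1-octanol/phosphate-buffered saline system at pH 7.4.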

[7] = tested on: MDA-MB-231; test: Cytotoxicity against human MDA-MB-231 cells after 72 hrs by CellTiter-Blue assay; assay type: functional, cell-based; conditions: MDA-MB-231, 72 h
Outline: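 MDA-MB-231 cells in DMEM with 10% FBS, 10 000 cells/well, treated after 24 h. Twofold dilutions from 50.0 μM, in triplicate, 0.5% DMSO vehicle. 72 h at 37 °C. CellTiter-Blue fluorescence read at 560/590 nm. IC50 by nonlinear regression.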

[8] = target: T1, Histone deacetylase 11 (Homo sapiens, UniProt Q96DB2); test: Inhibition of recombinant human HDAC11 expressed in SF9 baculoviral system using FAM-labeled acetylated peptide as substrate by EMSA
T1 sequence (Q96DB2 whole entry): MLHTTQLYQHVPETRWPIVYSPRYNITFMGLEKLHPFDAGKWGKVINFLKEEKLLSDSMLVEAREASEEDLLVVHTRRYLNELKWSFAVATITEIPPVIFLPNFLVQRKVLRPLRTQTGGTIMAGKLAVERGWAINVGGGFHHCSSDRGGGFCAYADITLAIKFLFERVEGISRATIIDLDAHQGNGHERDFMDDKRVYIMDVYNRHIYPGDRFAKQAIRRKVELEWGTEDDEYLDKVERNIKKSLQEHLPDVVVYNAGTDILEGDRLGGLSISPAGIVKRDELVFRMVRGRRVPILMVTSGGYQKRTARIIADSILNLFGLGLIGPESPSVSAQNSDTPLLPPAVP
Outline: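 Full-length human HDAC11 (Sf9-expressed), 10 nM final, in 100 mM HEPES pH 7.5, 25 mM KCl, 0.1% BSA, 0.01% Triton X-100, 1% DMSO. FAM-acetylated peptide substrate at 100 μM, mobility-shift read-out. Product/(substrate + product) converted to % inhibition. IC50 from a four-parameter fit; dose-response spans 12 threefold dilutions from 30.0 μM.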

[9] = tested on: Pa03C; test: Cytotoxicity against human Pa03C cells assessed as reduction in tumor spheroid intensity after 72 hrs in presence of human CAF19 cells by Alamar Blue assay; assay type: functional, cell-based
Outline: (§3)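 3D spheroids of patient-derived PDAC cells (tomato red) alone or with CAF19 cells, plus CAF cultures. Imaging read-outs: area is the μ2 of objects above a tomato red intensity threshold; intensity is summed red or green pixel fluorescence after background removal. n = 3–5.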

[10] = target: Histone deacetylase 8 (Homo sapiens) (UniProt Q9BY41); test: Inhibition of recombinant human HDAC8 expressed in SF9 baculoviral system at 10 uM using FAM-labeled acetylated peptide as substrate by EMSA relative to control
Histone deacetylase 8 (Homo sapiens), sequence (Q9BY41 whole entry): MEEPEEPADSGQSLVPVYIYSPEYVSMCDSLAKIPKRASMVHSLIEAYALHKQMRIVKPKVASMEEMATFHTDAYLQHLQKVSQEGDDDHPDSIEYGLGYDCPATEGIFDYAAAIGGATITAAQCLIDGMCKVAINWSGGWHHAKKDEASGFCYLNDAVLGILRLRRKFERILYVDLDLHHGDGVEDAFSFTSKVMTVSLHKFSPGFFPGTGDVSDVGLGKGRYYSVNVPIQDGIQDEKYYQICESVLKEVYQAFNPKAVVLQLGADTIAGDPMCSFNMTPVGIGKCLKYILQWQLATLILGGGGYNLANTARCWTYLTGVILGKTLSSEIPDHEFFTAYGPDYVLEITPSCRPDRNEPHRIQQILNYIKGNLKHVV
Outline: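 Single-point screen at 10 μM compound, using full-length recombinant human enzyme expressed in Sf9 cells. Buffer was HEPES pH 7.5 with KCl, BSA and Triton X-100, and 1% DMSO. Final enzyme was 0.5 nM for HDAC3, 60 nM for HDAC6 and 5.0 nM for HDAC8, with 1 μM FAM-acetylated peptide. Percent inhibition was derived from the product sum ratio relative to DMSO-only (0%) and no-enzyme (100%) controls.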

[11] = Selectivity ratio of IC50 for human CAF19 cells to IC50 for human Panc 10.05 cells
[12] = target: Signal transducer and activator of transcription 3 (Homo sapiens) (UniProt P40763); test: Inhibition of STAT3 phosphorylation at S727 residue in human BTSC 100EF cells at 1 to 10 uM after 24 hrs by Western blot method; assay type: cell-based; outline: as §1
[13] = Half life in ICR/CD1 mouse hepatocytes at 1 uM up to 120 mins by LC-MS/MS analysis; assay type: ADME, cell-based, Hepatocyte; conditions: 2 h
[14] = target: Signal transducer and activator of transcription 5B (Homo sapiens) (UniProt P51692); test: Inhibition of STAT5b phosphorylation at Y694 in human MV4-11 cells at 10 uM after 5 hrs by Western blot method; assay type: cell-based
Signal transducer and activator of transcription 5B (Homo sapiens), sequence (P51692 whole entry): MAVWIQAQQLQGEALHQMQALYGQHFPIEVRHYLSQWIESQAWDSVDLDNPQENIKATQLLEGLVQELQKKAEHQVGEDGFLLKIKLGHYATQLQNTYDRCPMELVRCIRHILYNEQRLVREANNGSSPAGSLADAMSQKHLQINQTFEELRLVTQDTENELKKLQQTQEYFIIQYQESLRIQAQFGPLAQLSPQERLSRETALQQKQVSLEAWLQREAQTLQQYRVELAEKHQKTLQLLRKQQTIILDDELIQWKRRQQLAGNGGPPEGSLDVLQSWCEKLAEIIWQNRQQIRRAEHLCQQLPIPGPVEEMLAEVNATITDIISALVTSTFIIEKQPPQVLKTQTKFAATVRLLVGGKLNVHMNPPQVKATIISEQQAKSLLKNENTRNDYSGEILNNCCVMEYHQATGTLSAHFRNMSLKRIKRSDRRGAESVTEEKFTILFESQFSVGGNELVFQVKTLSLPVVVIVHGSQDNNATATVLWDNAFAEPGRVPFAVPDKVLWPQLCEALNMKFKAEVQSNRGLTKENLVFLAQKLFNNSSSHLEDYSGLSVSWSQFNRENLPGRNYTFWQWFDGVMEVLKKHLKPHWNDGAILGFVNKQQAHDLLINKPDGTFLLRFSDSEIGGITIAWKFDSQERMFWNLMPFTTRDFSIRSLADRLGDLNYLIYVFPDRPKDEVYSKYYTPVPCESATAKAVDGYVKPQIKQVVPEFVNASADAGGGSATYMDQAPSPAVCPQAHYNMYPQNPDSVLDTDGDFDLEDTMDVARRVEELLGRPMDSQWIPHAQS
Outline: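 Run on 4–15% SDS-PAGE and transferred to PVDF. Primary antibodies 1:1000 overnight at 4 °C, HRP or fluorescent secondary 1:5000, ECL detection, β-actin loading control.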

[15] = tested on: Panc1005; test: Cytotoxicity against human Panc 10.05 cells assessed as reduction in tumor spheroid intensity after 72 hrs in presence of human CAF19 cells by Alamar Blue assay; assay type: functional, cell-based; conditions: Panc1005, 72 h; outline: as §3

CC(C)(C)c1ccc(CN(C(=O)CN(Cc2c(F)c(F)c(F)c(F)c2F)S(=O)(=O)c2ccc(F)cc2)c2ccc(C(=O)NO)cc2)cc1
inhibition [1]: inactive
inhibition [2]: inactive
Activity [3]: inactive
IC50 [4]: 4.6 µM
IC50 [5]: 3.4 µM
logD [6]: 4.15
IC50 [7]: 2720 nM
IC50 [8]: 636 nM
IC50 [9]: 1560 nM
inhibition [10]: 94%
Ratio IC50 [11]: 5 - 6
inhibition [12]: inactive
t1/2 [13]: 38.5 min
inhibition [14]: inactive
IC50 [15]: 500 nM
